# Compounds with a hit are over-represented: about 1.6% of the library has one in this group of screens.
# LEDGF integ inh – blocks HIV-1 LEDGF/p75-dependent DNA integration; TR-FRET IN-LEDGF/p75 DNA integration, Eu/Cy5; inhibition, % at 3.7 µM; 370,000 tested, 0.64% active; AID 743269;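 active = inhibition above the screen-wide mean plus 3 SD, cut at about 13% in these data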;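 also: signal is the Cy5 over europium emission ratio at 671 and 618 nm; 0% = plate median of compound wells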
# UHRF1 MBD2 ctr – human UHRF1 methylated DNA binding inhibitors; UHRF1 binding to methylated oligo, TR-FRET; 370,000 tested, 0.75% active; inhibition, % at 4.4 µM; Q96T88; AID 687016; in the data active = inhibition above about 21%;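 also: UHRF1 SRA domain binding a hemimethylated CpG hairpin DNA probe; 0% = median of test compound wells and 100% = reference inhibitor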
# MBD2 inh – blocks human MBD2 binding to methylated DNA; Q9UBB5; TR-FRET, MBD2 binding to methylated oligonucleotide; inhibition, % at 4.4 µM; 370,000 tested, 0.31% active; in the data active = inhibition above about 13%
# TDP2 inh – TDP2 (human) inhibition, absorbance primary screen; AID 720702; inhibition, % at 12.8 µM; recombinant TDP2, T5PNP hydrolysis, p-nitrophenol absorbance 415 nm; 370,000 tested, 0.34% active;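 active = inhibition above the mean of all tested compounds plus 3 SD, set per campaign, cut at about 25% in these data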;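 also: 0% = DMSO with enzyme and 100% = buffer with substrate but no TDP2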
# Target sequence (O95551 whole entry, looked up): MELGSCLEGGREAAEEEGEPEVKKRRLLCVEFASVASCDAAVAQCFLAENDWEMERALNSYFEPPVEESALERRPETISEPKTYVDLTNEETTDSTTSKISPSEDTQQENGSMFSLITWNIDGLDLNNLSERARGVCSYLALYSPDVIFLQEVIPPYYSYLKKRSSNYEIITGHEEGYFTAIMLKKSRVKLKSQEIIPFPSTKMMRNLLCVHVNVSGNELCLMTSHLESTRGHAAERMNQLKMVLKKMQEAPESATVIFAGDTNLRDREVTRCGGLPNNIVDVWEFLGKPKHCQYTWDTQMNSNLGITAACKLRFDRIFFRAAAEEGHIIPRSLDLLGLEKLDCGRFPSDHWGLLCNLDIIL
#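 test system = human TDP2 enzyme | input = TDP2 enzyme at 120 nM final | medium = 50 mM Tris-HCl pH 7.5 with Mg2+, KCl, DTT, BSA | also added = T5PNP substrate, 5 mM | times = 2 h at 37 °C | technique = epi absorbance | benchmarks = high control without enzyme, low control DMSO plus TDP2 | replication = each compound tested once, singlicate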
# * marks the source's active call; other numbers are inactive results; ! = not active in a repeat.
SMILES,LEDGF integ inh,UHRF1 MBD2 ctr,MBD2 inh,TDP2 inh
Cc1cc(C)cc(C(=O)OCCCN(C)C2CN(Cc3cn(Cc4ccc([N+](=O)[O-])cc4)nn3)S(=O)(=O)C2)c1 (configuration not stated),-3,11,7,-4
N#Cc1ccccc1CN1C(=O)S/C(=C/c2cccn2-c2ccc(C(=O)O)cc2)C1=O,5,10,9,-2
Cc1cc(Br)ccc1NC(=O)C1CSC2(C)CCC(=O)N12 (configuration not stated),-1,35*,0,-13
CCCC(C)NC(=O)CC1Oc2ccccc2NC1=O (configuration not stated),2,5,0,2
CCCCCCCCN1C(=O)[C@@H](CC(=O)NCc2cccs2)C[C@@]2(C(=O)OC)C1=C[C@H](C(C)C)O[C@@H]2C1CC1,2,-1,-2,-1
CC(c1c[nH]c2ccccc12)c1c[nH]c2ccc(Br)cc12 (configuration not stated),-3,-1,-1,3
Cn1c(/C=C/c2ccc(Cl)cc2)c([N+](=O)[O-])c(=O)n(C)c1=O,7,21*,10,-6
Nc1[nH]c2cc(C(F)(F)F)ccc2c1C(=O)NC1CCCCC1,2,3,2,-5
O=C(O)CCCCCNC(=O)/C=C/c1ccco1,-2,-1,4,8
Cc1ccc2nc(-c3ccc(Cl)cc3)c(CC3CCCCC3)n2c1,-6,21*,9,6
Cc1ccc(S(=O)(=O)NCc2ccccc2)cc1C(=O)N(C)CC(=O)Nc1ccccc1Br,-5,22*,1,-15
COc1cc(S(=O)(=O)N(Cc2cccnc2)Cc2cccc(OC)c2OC)ccc1-n1cnnn1,-4,23*,4,3
COC(=O)c1ccc(CSc2nnc(NCc3ccccc3)s2)o1,-2,13,-7,-2
O=C(N/N=C/c1ccc(OC(F)F)cc1)c1ccc(CSc2nc3ccccc3[nH]2)cc1,-1,25*,13,-6
CCOC(=O)C1=C(COC(=O)COc2ccc(C#N)cc2)NC(=O)NC1C (configuration not stated),8,22*,11,-5
Cc1ccc(C2CC(c3ccc(Cl)cc3)=NNC2=O)cc1 (configuration not stated),-1,-3,-5,3
COc1ccccc1C(=O)NC1CCCCN(Cc2cccc(Cl)c2)C1=O (configuration not stated),-2,-3,1,2
Nc1[nH]c(C(=O)c2ccc(Br)cc2)c(-c2ccccn2)c1C(=O)NCCc1c[nH]c2ccccc12,-2,-1,6,-5
Cc1cccc(NC2=C(C#N)C(=O)NC3(CCCC3)S2)c1,-2,24*,3,5
O=C1CCCN1CC1CCCN(Cc2nc(COc3ccccc3)no2)C1 (configuration not stated),0,23*,2,-2
O=C(c1cc(-c2ccccc2)on1)N1CCC(Oc2cccnc2)CC1,0,-2,0,6
CC(NC(=O)c1ccc(S(=O)(=O)N(C)C)cc1)c1ccc(-n2ccnc2)cc1 (configuration not stated),3,1,-1,2
CC(C)N1CCc2c(sc(NC(=S)NC(=O)c3ccccc3)c2C#N)C1,4,15,21*,1
COc1ccc(S(=O)(=O)c2c(N)n(Cc3ccco3)c3nc4ccccc4nc23)cc1,15*,0,2,-1
O=C(NCCCc1ccccc1)C1CCC(=O)N(Cc2ccc(Cl)cc2)C1 (configuration not stated),-4,21*,6,0
SMILES,LEDGF integ inh,UHRF1 MBD2 ctr,MBD2 inh,TDP2 inh
Cc1ccc(/C=C/C(=O)N2CCc3ccccc32)o1,9,31*,13,-1
COc1ccc(C(=O)c2cc3c(cc2[N+](=O)[O-])OCCO3)cc1,-2,-1,4,1
COc1cccc(C2/C(=C(/O)c3ccc(C)cc3)C(=O)C(=O)N2Cc2ccco2)c1 (configuration not stated),2,29*,2,-2
Cc1nc(Cl)c(C(=O)NCCc2ccccc2)c(C)c1[N+](=O)[O-],-2,-1,0,3
O=C1c2c(O)cccc2Cc2cccc(O)c21,2,-3,-6,5
O=C(NNc1ccccc1Br)C(=O)n1ccc2ccccc21,0,66*,-3,-22
COc1cc(NC(C)CCCNC(C)C)c2ncccc2c1OC (configuration not stated),14*,-1,-7,16
N#C/C(=C\c1ccc(O)c([N+](=O)[O-])c1)c1nc2ccccc2s1,2,26*,0,-11
Clc1ccc([C@H]2OC[C@@]3(CNCc4ccccc4)CS[C@H](c4ccc(Cl)cc4)N23)cc1,-2,1,-3,-5
O=C1/C(=C/c2cccnc2)CCC/C1=C\c1cccnc1,7,-2,-2,12
O=C(Nc1ccc2cn[nH]c2c1)c1c(Cl)cccc1Cl,1,22*,7,-6
CC1(c2nnnn2Cc2ccccc2)CCC(=O)N1CCc1c[nH]c2ccccc12 (configuration not stated),-3,3,2,0
N=C1/C(=C/c2ccc(-c3cccc(C(=O)O)c3)o2)C(=O)N=C2SC=C(c3ccccc3)N12,24*,5,7,4
COc1cccc(C(=O)Nc2ccccc2NC(=O)c2cccc(OC)c2)c1,1,0,4,-2
O=C(/C=C/c1ccccc1)Oc1ccc(C(=S)N2CCOCC2)cc1,2,28*,12,-6
CCCNC(=O)C[C@H]1CC[C@H]2[C@@H](COc3ccc(NC(=O)c4cncs4)cc3C(=O)N2C)O1,3,4,10,4
Cc1cc2c(cc1C)C(c1ccccc1Br)CC(=O)N2 (configuration not stated),10,23*,10,-1
Oc1ccc(/C=N/Nc2cc(N3CCCC3)nc(N3CCCC3)n2)cc1O,33*,4,2,-4
CC(OC(=O)Cc1c[nH]c2ccccc12)C(=O)NC1CCCCC1C (configuration not stated),1,23*,8,-7
O=C(NCc1ccccc1)N1CCC(c2nc3ccc(Cl)cc3[nH]2)CC1,-1,0,-1,3
COc1ccc(C2SCC(=O)N2c2ccc(F)cc2)cc1 (configuration not stated),2,1,1,3
O=C(NCc1ccccc1)[C@H]1CCCN1C(=O)[C@H]1CCCN1C(=O)c1ccc(F)c(C(F)(F)F)c1,-1,6,4,7
COc1ccc(Cn2c(C)nc3c(c2=O)c2nc4ccccc4nc2n3Cc2ccco2)cc1,14*,17,18*,0
